From ChEMBL document CHEMBL1149153, “Synthesis and selective cyclooxygenase-2 inhibitory activity of a series of novel, nitric oxide donor-containing pyrazoles” (J Med Chem, 2004)

Molecular target: T1, Prostaglandin G/H synthase 2 (Homo sapiens) (UniProt P35354)
T1 sequence (whole entry): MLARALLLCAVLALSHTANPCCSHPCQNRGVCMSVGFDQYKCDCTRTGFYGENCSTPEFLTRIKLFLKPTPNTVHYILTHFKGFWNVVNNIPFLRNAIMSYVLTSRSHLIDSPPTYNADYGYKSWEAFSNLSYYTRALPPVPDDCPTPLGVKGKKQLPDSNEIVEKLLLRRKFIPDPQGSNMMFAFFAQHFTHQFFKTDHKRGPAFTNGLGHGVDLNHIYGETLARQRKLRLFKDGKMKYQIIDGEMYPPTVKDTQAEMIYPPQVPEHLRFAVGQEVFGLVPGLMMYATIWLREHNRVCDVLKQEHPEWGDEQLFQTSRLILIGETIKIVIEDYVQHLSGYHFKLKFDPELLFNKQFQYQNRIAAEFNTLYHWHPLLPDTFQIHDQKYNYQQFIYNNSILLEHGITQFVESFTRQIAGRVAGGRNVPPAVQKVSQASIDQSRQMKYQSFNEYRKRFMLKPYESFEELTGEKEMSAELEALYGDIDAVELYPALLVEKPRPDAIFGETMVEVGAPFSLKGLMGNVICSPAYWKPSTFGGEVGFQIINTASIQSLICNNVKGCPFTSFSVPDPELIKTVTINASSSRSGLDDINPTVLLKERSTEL
Conditions: Blood; at 10 µM

| SMILES | inhibition [%] |
| --- | --- |
| CS(=O)(=O)c1ccc(-c2cc(C(=O)CCCO)nn2-c2ccc(Br)cc2)cc1 | 70 |
| CS(=O)(=O)c1ccc(-c2cc(C(=O)CCCO)nn2C2CCCCC2)cc1 | 90 |
| CS(=O)(=O)c1ccc(-c2cc(C(=O)CCCCCO[N+](=O)[O-])nn2C2CCCCC2)cc1 | 75 |
| CS(=O)(=O)c1ccc(-c2cc(C(=O)CCCO)nn2-c2ccc(Cl)cc2)cc1 | 60 |
| Cc1ccc(-n2nc(C(=O)CCCO)cc2-c2ccc(S(C)(=O)=O)cc2)cc1 | 45 |
| CS(=O)(=O)c1ccc(-c2cc(/C=C/CO[N+](=O)[O-])nn2CC2CCCCC2)cc1 | 75 |
| CC(C)CC(CC(C)C)n1nc(CO)cc1-c1ccc(S(C)(=O)=O)cc1 | 25 |
| CCOC(=O)N1CCC(n2nc(CO[N+](=O)[O-])cc2-c2ccc(S(C)(=O)=O)cc2)CC1 | 0 |
| CS(=O)(=O)c1ccc(-c2cc(/C=C/CCO[N+](=O)[O-])nn2-c2ccccc2)cc1 | 90 |
| CS(=O)(=O)c1ccc(-c2cc(CO)nn2C2CCCCCC2)cc1 | 25 |
| CS(=O)(=O)c1ccc(-c2cc(CCCO[N+](=O)[O-])nn2CC2CCCCC2)cc1 | 100 |
| CC(C)CC(CC(C)C)n1nc(CO[N+](=O)[O-])cc1-c1ccc(S(C)(=O)=O)cc1 | 0 |

More lines, now with the values ahead:

| inhibition [%] | SMILES |
| --- | --- |
| 90 | CS(=O)(=O)c1ccc(-c2cc(CCCO)nn2CC2CCCCC2)cc1 |
| 100 | CS(=O)(=O)c1ccc(-c2cc(CCCO[N+](=O)[O-])nn2C2CCCCC2)cc1 |
| 90 | CS(=O)(=O)c1ccc(-c2cc(CCCO)nn2C2CCCCC2)cc1 |

Molecular target: T2, Prostaglandin G/H synthase 1 (Homo sapiens, UniProt P23219)
Test: Compound was evaluated for percent inhibition of recombinant prostaglandin G/H synthase 1 in human whole blood (HWB) at a concentration of 100 um
Format: tissue-based
Conditions: not given

T2 sequence (P23219 whole entry): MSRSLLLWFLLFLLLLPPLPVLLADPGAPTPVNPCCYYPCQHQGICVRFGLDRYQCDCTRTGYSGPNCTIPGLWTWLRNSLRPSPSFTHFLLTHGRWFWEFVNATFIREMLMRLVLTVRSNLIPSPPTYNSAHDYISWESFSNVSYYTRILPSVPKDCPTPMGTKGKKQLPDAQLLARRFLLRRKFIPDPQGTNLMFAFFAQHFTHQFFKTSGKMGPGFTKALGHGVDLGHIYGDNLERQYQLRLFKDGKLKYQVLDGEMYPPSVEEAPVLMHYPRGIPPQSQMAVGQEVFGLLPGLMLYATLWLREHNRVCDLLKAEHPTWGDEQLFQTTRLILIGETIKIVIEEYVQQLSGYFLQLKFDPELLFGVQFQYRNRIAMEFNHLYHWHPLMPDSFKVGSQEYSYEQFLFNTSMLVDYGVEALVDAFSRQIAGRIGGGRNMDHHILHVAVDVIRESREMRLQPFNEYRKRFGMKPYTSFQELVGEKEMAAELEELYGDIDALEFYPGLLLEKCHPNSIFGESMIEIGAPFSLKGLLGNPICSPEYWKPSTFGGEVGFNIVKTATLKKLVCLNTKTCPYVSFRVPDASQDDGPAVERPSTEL

| SMILES | inhibition [%] |
| --- | --- |
| CS(=O)(=O)c1ccc(-c2cc(CO)nn2CC2CCCCC2)cc1 | 65 |
| CS(=O)(=O)c1ccc(-c2cc(CO)nn2C2CCOCC2)cc1 | 10 |
| CS(=O)(=O)c1ccc(-c2cc(CO)nn2C2CCCCC2)cc1 | 25 |
| CS(=O)(=O)c1ccc(C2=C(c3ccccc3)C(=O)OC2)cc1 | 0 |
| CS(=O)(=O)c1ccc(-c2cc(CCO)nn2C2CCCCC2)cc1 | 35 |

Now from value to molecule:

| inhibition [%] | SMILES |
| --- | --- |
| 0 | CS(=O)(=O)c1ccc(-c2cc(CCO[N+](=O)[O-])nn2C2CCCCC2)cc1 |
| 0 | CS(=O)(=O)c1ccc(-c2cc(CO[N+](=O)[O-])nn2C2CCCC2)cc1 |
| 25 | CS(=O)(=O)c1ccc(-c2cc(CO[N+](=O)[O-])nn2CC2CCCCC2)cc1 |

Molecular target: T1, Prostaglandin G/H synthase 2 (Homo sapiens)
Conditions: Blood; at 10 µM
Remark: another data set of the same source

| inhibition [%] | SMILES |
| --- | --- |
| 10 | CS(=O)(=O)c1ccc(-c2cc(CO)nn2C2CCOCC2)cc1 |

Same assay, conditions: recombinant enzyme; at 10 µM

| SMILES | inhibition [%] |
| --- | --- |
| CS(=O)(=O)c1ccc(-c2cc(CO)nn2CC2CCCCC2)cc1 | 40 |
| CS(=O)(=O)c1ccc(-c2cc(CO)nn2C2CCCCC2)cc1 | 35 |
| CS(=O)(=O)c1ccc(-c2cc(CO)nn2C2CCS(=O)(=O)CC2)cc1 | 10 |
| CS(=O)(=O)c1ccc(-c2cc(CCO)nn2C2CCCCC2)cc1 | 35 |

Results, then the molecule that gave them:

| inhibition [%] | SMILES |
| --- | --- |
| 0 | CS(=O)(=O)c1ccc(-c2cc(CO[N+](=O)[O-])nn2C2CCS(=O)(=O)CC2)cc1 |
| 95 | CS(=O)(=O)c1ccc(-c2cc(CCO[N+](=O)[O-])nn2C2CCCCC2)cc1 |
| 65 | CS(=O)(=O)c1ccc(-c2cc(CO[N+](=O)[O-])nn2CC2CCCCC2)cc1 |

Molecular target: T1, Prostaglandin G/H synthase 2 (Homo sapiens)
Conditions: Blood; at 1 µM

| inhibition [%] | SMILES |
| --- | --- |
| 0 | CS(=O)(=O)c1ccc(-c2cc(CO)nn2C2CCOCC2)cc1 |

Same assay, conditions: recombinant enzyme; at 1 µM

| SMILES | inhibition [%] |
| --- | --- |
| CS(=O)(=O)c1ccc(-c2cc(CO)nn2CC2CCCCC2)cc1 | 0 |
| CS(=O)(=O)c1ccc(-c2cc(CO)nn2C2CCCCC2)cc1 | 10 |
| CS(=O)(=O)c1ccc(C2=C(c3ccccc3)C(=O)OC2)cc1 | 45 |
| CS(=O)(=O)c1ccc(-c2cc(CO)nn2C2CCS(=O)(=O)CC2)cc1 | 0 |
| CS(=O)(=O)c1ccc(-c2cc(CCO)nn2C2CCCCC2)cc1 | 0 |

More lines, now with the values ahead:

| inhibition [%] | SMILES |
| --- | --- |
| 10 | CS(=O)(=O)c1ccc(-c2cc(CO[N+](=O)[O-])nn2C2CCS(=O)(=O)CC2)cc1 |
| 45 | CS(=O)(=O)c1ccc(-c2cc(CCO[N+](=O)[O-])nn2C2CCCCC2)cc1 |
| 10 | CS(=O)(=O)c1ccc(-c2cc(CO[N+](=O)[O-])nn2CC2CCCCC2)cc1 |

Molecular target: T1, Prostaglandin G/H synthase 2 (Homo sapiens)
Conditions: Blood; at 1 µM
Remark: another data set of the same source

| SMILES | inhibition [%] |
| --- | --- |
| CS(=O)(=O)c1ccc(-c2cc(C(=O)CCCO)nn2-c2ccc(Br)cc2)cc1 | 15 |
| CS(=O)(=O)c1ccc(-c2cc(C(=O)CCCO)nn2C2CCCCC2)cc1 | 80 |
| CS(=O)(=O)c1ccc(-c2cc(C(=O)CCCCCO[N+](=O)[O-])nn2C2CCCCC2)cc1 | 80 |
| CS(=O)(=O)c1ccc(-c2cc(C(=O)CCCO)nn2-c2ccc(Cl)cc2)cc1 | 30 |
| Cc1ccc(-n2nc(C(=O)CCCO)cc2-c2ccc(S(C)(=O)=O)cc2)cc1 | 15 |
| CS(=O)(=O)c1ccc(-c2cc(/C=C/CO[N+](=O)[O-])nn2CC2CCCCC2)cc1 | 35 |
| CC(C)CC(CC(C)C)n1nc(CO)cc1-c1ccc(S(C)(=O)=O)cc1 | 10 |
| CCOC(=O)N1CCC(n2nc(CO[N+](=O)[O-])cc2-c2ccc(S(C)(=O)=O)cc2)CC1 | 0 |
| CS(=O)(=O)c1ccc(-c2cc(/C=C/CCO[N+](=O)[O-])nn2-c2ccccc2)cc1 | 55 |
| CS(=O)(=O)c1ccc(-c2cc(CO)nn2C2CCCCCC2)cc1 | 10 |
| CS(=O)(=O)c1ccc(-c2cc(CCCO[N+](=O)[O-])nn2CC2CCCCC2)cc1 | 75 |
| CC(C)CC(CC(C)C)n1nc(CO[N+](=O)[O-])cc1-c1ccc(S(C)(=O)=O)cc1 | 15 |

The remaining lines, values ahead:

| inhibition [%] | SMILES |
| --- | --- |
| 45 | CS(=O)(=O)c1ccc(-c2cc(CCCO)nn2CC2CCCCC2)cc1 |
| 75 | CS(=O)(=O)c1ccc(-c2cc(CCCO[N+](=O)[O-])nn2C2CCCCC2)cc1 |
| 45 | CS(=O)(=O)c1ccc(-c2cc(CCCO)nn2C2CCCCC2)cc1 |

Molecular target: T2, Prostaglandin G/H synthase 1
Test: Percentage inhibition of prostaglandin G/H synthase 1 in human whole blood (HWB) at a concentration of 100 um
Format: tissue-based
Conditions: not given
Method in brief: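 Fresh heparinized blood came from aspirin/NSAID-free donors (14 days). 1 mL aliquots were equilibrated at 37 °C, 5% CO2, with rotation for 15 min. Compound was added at 100 μM from DMSO, in duplicate wells. A23187 (25 μM final) was added 4.75 h later and the incubation stopped 30 min after that. TXB2 was measured by EIA in duplicate; values average two donors.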

| SMILES | inhibition [%] |
| --- | --- |
| CS(=O)(=O)c1ccc(-c2cc(C(=O)CCCO)nn2-c2ccc(Br)cc2)cc1 | 0 |
| CS(=O)(=O)c1ccc(-c2cc(C(=O)CCCO)nn2C2CCCCC2)cc1 | 0 |
| CS(=O)(=O)c1ccc(-c2cc(C(=O)CCCCCO[N+](=O)[O-])nn2C2CCCCC2)cc1 | 25 |
| CS(=O)(=O)c1ccc(-c2cc(C(=O)CCCO)nn2-c2ccc(Cl)cc2)cc1 | 10 |
| Cc1ccc(-n2nc(C(=O)CCCO)cc2-c2ccc(S(C)(=O)=O)cc2)cc1 | 0 |
| CS(=O)(=O)c1ccc(-c2cc(/C=C/CO[N+](=O)[O-])nn2CC2CCCCC2)cc1 | 50 |
| CC(C)CC(CC(C)C)n1nc(CO)cc1-c1ccc(S(C)(=O)=O)cc1 | 0 |
| CCOC(=O)N1CCC(n2nc(CO[N+](=O)[O-])cc2-c2ccc(S(C)(=O)=O)cc2)CC1 | 20 |
| CS(=O)(=O)c1ccc(-c2cc(/C=C/CCO[N+](=O)[O-])nn2-c2ccccc2)cc1 | 85 |
| CS(=O)(=O)c1ccc(-c2cc(CO)nn2C2CCCCCC2)cc1 | 40 |
| CS(=O)(=O)c1ccc(-c2cc(CCCO[N+](=O)[O-])nn2CC2CCCCC2)cc1 | 90 |
| CC(C)CC(CC(C)C)n1nc(CO[N+](=O)[O-])cc1-c1ccc(S(C)(=O)=O)cc1 | 15 |

Further lines, results first:

| inhibition [%] | SMILES |
| --- | --- |
| 40 | CS(=O)(=O)c1ccc(-c2cc(CO)nn2C2CCCC2)cc1 |
| 90 | CS(=O)(=O)c1ccc(-c2cc(CCCO)nn2CC2CCCCC2)cc1 |
| 90 | CS(=O)(=O)c1ccc(-c2cc(CCCO[N+](=O)[O-])nn2C2CCCCC2)cc1 |
| 90 | CS(=O)(=O)c1ccc(-c2cc(CCCO)nn2C2CCCCC2)cc1 |
